Test [1] deals with Mu-type opioid receptor (Rattus norvegicus, UniProt P33535). The test can be described thus: Displacement of [3H]diprenorphine from rat mu opioid receptor expressed in CHO-K1 cells. The test is classed as cell-based. A digest of the protocol: (§1)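 Competition binding used membranes from stably transfected CHO-K1 cells. The radioligand was leucyl-[3H]nociceptin for ORL1 and [3H]diprenorphine for mu, delta and kappa. Nonspecific binding was defined with unlabeled nociceptin (ORL1), naloxone (mu), naltrindole (delta) or naloxone benzoylhydrazone (kappa). Incubation was 1 h at 25 °C in 50 mM Tris-HCl pH 7.8 with 5 mM MgCl2, 1 mM EGTA and 0.1% BSA. Samples were filtered on PEI-soaked GF/B filters and counted. Ki was derived by Cheng–Prusoff.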
Sequence of Mu-type opioid receptor (Rattus norvegicus, UniProt P33535) (P33535 whole entry): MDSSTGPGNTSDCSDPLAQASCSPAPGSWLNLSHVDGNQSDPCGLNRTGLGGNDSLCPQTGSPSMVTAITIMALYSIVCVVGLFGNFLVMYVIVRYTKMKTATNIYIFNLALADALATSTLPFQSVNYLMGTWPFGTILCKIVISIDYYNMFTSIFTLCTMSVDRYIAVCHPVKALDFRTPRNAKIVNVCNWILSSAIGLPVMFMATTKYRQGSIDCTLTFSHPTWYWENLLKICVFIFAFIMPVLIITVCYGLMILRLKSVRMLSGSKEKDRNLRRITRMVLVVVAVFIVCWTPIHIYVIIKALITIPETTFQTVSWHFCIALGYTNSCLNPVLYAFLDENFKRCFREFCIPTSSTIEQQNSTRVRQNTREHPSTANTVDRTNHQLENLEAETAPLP
(Displacement assays read how much labelled ligand stays bound in the presence of the test substance.)

Test [2] in a line: Displacement of [3H]nociceptin from human ORL1 receptor expressed in CHO-K1 cells. The test is classed as cell-based. A digest of the protocol: as §1
A short description of test [3]: Selectivity ratio of Ki for rat mu opioid receptor to Ki for human ORL1 receptor. Summed up:
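Membranes came from CHO-K1 cells expressing rat mu opioid receptor ([3H]diprenorphine; naloxone defines nonspecific binding) or human ORL1 ([3H]nociceptin; unlabeled nociceptin). Ki values were calculated by Cheng–Prusoff.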

The next test relates to CHO-K1. The test can be described thus: Antagonist activity at human ORL1 receptor expressed in CHO-K1 cells assessed as inhibition of forskolin-stimulated cAMP accumulation. The test is classed as functional, cell-based. Summed up: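 CHO-K1 cells stably expressing human ORL1 were preincubated 5 min at 37 °C, 5% CO2, in Krebs-Henseleit solution (pH 7.4) with 0.5 mM IBMX. Forskolin (3 μM final) and test compound (1–1000 nM) were then added with or without nociceptin and incubated 10 min at 37 °C. Cells were lysed, and intracellular cAMP was measured by enzyme immunoassay the same day.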
(Cyclic AMP is a second messenger, typically raised through Gs and lowered through Gi signalling.)

The nature of test [4]: Antagonist activity at human ORL1 receptor expressed in CHO-K1 cells assessed as inhibition of cAMP accumulation.
Test [5] addresses Kappa-type opioid receptor (Rattus norvegicus, UniProt P34975). The test is described as follows: Displacement of [3H]diprenorphine from rat kappa opioid receptor expressed in CHO-K1 cells. The test is classed as cell-based. A digest of the protocol: as §1
In test [6] the target is Mu-type opioid receptor (Homo sapiens, UniProt P35372). The test can be described thus: Displacement of [3H]diprenorphine from human mu opioid receptor expressed in CHO-K1 cells. The test is classed as cell-based. Summed up:
as §1

Test [7] concerns the target Delta-type opioid receptor (Rattus norvegicus, UniProt P33533). The test is described as follows: Displacement of [3H]diprenorphine from rat delta opioid receptor expressed in CHO-K1 cells. The test is classed as cell-based. Summed up: as §1

Activity calls are given as the source filed them. The calls are words filed in the database; no cut-off is given here.

The Ki is a dissociation constant, usually derived from enzyme kinetics or from competition with a known ligand. Read a high Ki as weaker binding. As usually defined, the IC50 is the concentration at which inhibition is half-maximal.

Sequence of Mu-type opioid receptor (Homo sapiens, UniProt P35372) (P35372 whole entry): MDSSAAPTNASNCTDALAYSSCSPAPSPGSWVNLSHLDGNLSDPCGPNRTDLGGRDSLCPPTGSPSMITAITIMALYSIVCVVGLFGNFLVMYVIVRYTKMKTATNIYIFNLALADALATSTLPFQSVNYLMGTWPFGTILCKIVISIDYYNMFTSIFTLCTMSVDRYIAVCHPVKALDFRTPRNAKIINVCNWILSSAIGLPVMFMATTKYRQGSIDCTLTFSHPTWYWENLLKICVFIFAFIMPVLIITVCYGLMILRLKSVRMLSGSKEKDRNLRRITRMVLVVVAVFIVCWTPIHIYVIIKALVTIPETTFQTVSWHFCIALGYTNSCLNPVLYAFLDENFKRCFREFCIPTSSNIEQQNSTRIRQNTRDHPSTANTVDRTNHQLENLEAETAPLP
Sequence of Kappa-type opioid receptor (P34975 whole entry): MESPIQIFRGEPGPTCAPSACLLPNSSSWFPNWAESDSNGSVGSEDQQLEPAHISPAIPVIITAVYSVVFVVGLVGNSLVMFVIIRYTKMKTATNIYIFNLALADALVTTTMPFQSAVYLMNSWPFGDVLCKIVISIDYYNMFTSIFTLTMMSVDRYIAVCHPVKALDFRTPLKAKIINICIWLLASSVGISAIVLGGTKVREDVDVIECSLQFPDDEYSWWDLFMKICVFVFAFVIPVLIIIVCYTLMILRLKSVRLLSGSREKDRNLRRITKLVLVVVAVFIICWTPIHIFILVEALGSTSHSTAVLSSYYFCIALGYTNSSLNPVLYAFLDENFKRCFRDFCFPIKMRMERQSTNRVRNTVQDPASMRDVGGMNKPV
Sequence of Delta-type opioid receptor (P33533 whole entry): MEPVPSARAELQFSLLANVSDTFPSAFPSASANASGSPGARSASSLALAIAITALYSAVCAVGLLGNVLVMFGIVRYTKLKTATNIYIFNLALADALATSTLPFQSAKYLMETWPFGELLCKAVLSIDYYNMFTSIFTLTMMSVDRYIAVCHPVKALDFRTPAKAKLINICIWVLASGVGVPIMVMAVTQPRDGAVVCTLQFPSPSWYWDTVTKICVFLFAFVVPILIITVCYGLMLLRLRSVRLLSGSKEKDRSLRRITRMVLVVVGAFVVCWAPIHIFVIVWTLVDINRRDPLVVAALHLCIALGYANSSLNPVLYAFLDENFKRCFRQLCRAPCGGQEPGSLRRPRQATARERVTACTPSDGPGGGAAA

With `NCCCCCCNc1nc(/C=C/c2ccc(Cl)cc2)nc2ccc(Cl)cc12`, the Ki on Mu-type opioid receptor [1] was 380 nM; in test [2] it was 294 nM. Moreover, the Ratio Ki in test [3] is 1.29.

On to `Cc1ccc2nc(/C=C/c3ccc(Cl)cc3)nc(NCCCCCCN)c2c1`, for which the results for the inhibition constant (Ki) (at Mu-type opioid receptor [1]; in test [2]) were 120 nM and 232 nM, respectively. In addition, the Ratio Ki in test [3] was found to be 0.51.

For the molecule `Cc1ccc2nc(/C=C/c3ccc(Cl)cc3)nc(N[C@H]3CCCC[C@H]3N)c2c1` (racemic), the inhibition constant (Ki) on Mu-type opioid receptor [1] came out at 150 nM; in test [2], 200 nM. Also, in test [3], the Ratio Ki turned out to be 0.75.

As to `Cc1ccc2nc(/C=C/c3ccc(Cl)cc3)nc(N[C@H]3CC[C@@H](N)CC3)c2c1`, the Ki at Mu-type opioid receptor [1] was 410 nM; in test [2], 162 nM. Also, the Ratio Ki in test [3] amounted to 2.53.

`Cc1ccc2nc(/C=C/c3ccc(Cl)cc3)nc(NCCCCNC(=N)N)c2c1`: the values for the Ki (on Mu-type opioid receptor [1]; in test [2]) were 2300 nM and 160 nM, respectively. Moreover, in test [3], the Ratio Ki is 14.4.

Turning to `Cc1ccc2nc(/C=C/c3ccc(Cl)cc3)nc(N[C@H]3CCCC[C@H]3NC(=N)N)c2c1` (racemic), the Ki on Mu-type opioid receptor [1] came out at 220 nM; in test [2] it was 43 nM. In test [3], the Ratio Ki was 5.11.

Regarding `Cc1ccc2nc(/C=C/c3ccc(Cl)cc3)nc(NCCCCN)c2c1`, the Ki on Mu-type opioid receptor [1] amounted to 250 nM; in test [2] it was 194 nM. In test [3], the Ratio Ki was 1.29.

Consider `NCCCCCCNc1nc(/C=C/c2ccc(Cl)cc2)nc2ccccc12`, for which the Ki at Mu-type opioid receptor [1] worked out at 180 nM; in test [2], 383 nM. The Ratio Ki in test [3] was 0.47.

Consider `Cc1ccc2nc(/C=C/c3ccc(Cl)cc3)nc(NCCN)c2c1`, for which the Ki on Mu-type opioid receptor [1] stood at 240 nM; in test [2], 972 nM. In test [3], the Ratio Ki came to 0.25.

In the case of `Cc1ccc2nc(NC(=O)c3ccc(Cl)cc3)nc(N[C@@H]3CCCC[C@@H]3NC(=N)N)c2c1` (single isomer, unassigned), the result in the test with CHO-K1 was inactive. Further, the half-inhibitory concentration (IC50) in test [4] turned out to be 17 nM. Also, the Ki in test [5] was 2400 nM; in test [2], 1.4 nM; at Mu-type opioid receptor [6], 330 nM; in test [7], 3.6 µM.

Regarding `Cc1ccc2nc(NC(=O)c3ccc(Cl)cc3)nc(N[C@H]3CCCC[C@H]3NC(=N)N)c2c1` (single isomer, unassigned), the inhibition constant Ki was determined as 510 nM in test [5], 140 nM in test [2], 270 nM on Mu-type opioid receptor [6] and 4.3 µM in test [7].

As to `Cc1ccc2nc(/C=C/c3ccc(Cl)cc3)nc(N[C@H]3CC[C@@H](NC(=N)N)CC3)c2c1`, the Ki at Mu-type opioid receptor [1] was found to be 60 nM; in test [2] it was 152 nM. For the same molecule, the Ratio Ki in test [3] came to 0.39.

Turning to `Cc1ccc2nc(/C=C/c3ccc(Cl)cc3)nc(N[C@H]3CCCC[C@@H]3N)c2c1` (racemic), the Ki at Mu-type opioid receptor [1] was found to be 180 nM; in test [2], 538 nM. Further, the Ratio Ki in test [3] came to 0.33.

Consider `Cc1ccc2nc(/C=C/c3ccc(Cl)cc3)nc(NCCCCCCNC(=N)N)c2c1`, for which the values for the Ki (on Mu-type opioid receptor [1]; in test [2]) were 300 nM and 89 nM, respectively. The Ratio Ki in test [3] was 3.37.

As for `Cc1cccc2nc(/C=C/c3ccc(Cl)cc3)nc(NCCCCCCN)c12`, the Ki is 170 nM at Mu-type opioid receptor [1] and 808 nM in test [2]. The Ratio Ki in test [3] turned out to be 0.21.

For `Cc1cccc2c(NCCCCCCN)nc(/C=C/c3ccc(Cl)cc3)nc12`, the Ki amounted to 930 nM at Mu-type opioid receptor [1] and 653 nM in test [2]. Also, in test [3], the Ratio Ki is 1.42.

As for `CC(C)(C)c1ccc2nc(/C=C/c3ccc(Cl)cc3)nc(NCCCCCCN)c2c1`, the Ki was 380 nM at Mu-type opioid receptor [1] and 292 nM in test [2]. Moreover, the Ratio Ki in test [3] stood at 1.3.

For `Cc1ccc2c(NCCCCCCN)nc(/C=C/c3ccc(Cl)cc3)nc2c1`, the inhibition constant (Ki) on Mu-type opioid receptor [1] is 200 nM; in test [2], 420 nM. Further, the Ratio Ki in test [3] was found to be 0.48.

On to `Cc1ccc2nc(NC(=O)c3ccc(Cl)cc3)nc(NC3CCCCC3NC(=N)N)c2c1` (racemic), for which the Ki in test [5] was 1200 nM; in test [2] it was 2.1 nM; at Mu-type opioid receptor [6], 310 nM; in test [7] it was 4 µM.

Turning to `NCCCCCCNc1nc(/C=C/c2ccc(Cl)cc2)nc2cc3ccccc3cc12`, the Ki was 410 nM at Mu-type opioid receptor [1] and 133 nM in test [2]. In addition, the Ratio Ki in test [3] is 3.08.

Consider `Cc1ccc2nc(/C=C/c3ccc(Cl)cc3)nc(N[C@H]3CC[C@H](N)CC3)c2c1`, for which the Ki stood at 300 nM at Mu-type opioid receptor [1] and 795 nM in test [2]. Also, the Ratio Ki in test [3] was 0.37.

These data come from ChEMBL document CHEMBL1139314, “Discovery and structure-activity relationships of 4-aminoquinazoline derivatives, a novel class of opioid receptor like-1 (ORL1) antagonists” (Bioorg Med Chem, 2009).
